Data reported in ChEMBL document CHEMBL1134648 (J Med Chem, 2001).

What was measured:
[1] = organism: Oryctolagus cuniculus; assay: (§1) Antithrombotic efficacy in a rabbit arteriovenous shunt thrombosis model.; format: functional
In short: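 Test agents were given to rabbits by intravenous continuous infusion in an arterio-venous shunt thrombosis model.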

[2] = molecular target: Prothrombin (Homo sapiens, UniProt P00734); assay: In vitro activity against human thrombin.
[3] = molecular target: Trypsin (Homo sapiens, UniProt P07477+P07478+P35030); assay: In vitro activity against human trypsin.; format: protein assay
[4] = molecular target: T1, Coagulation factor X (Oryctolagus cuniculus, UniProt O19045); assay: In vitro activity against rabbit FXa.
T1 sequence (O19045 whole entry): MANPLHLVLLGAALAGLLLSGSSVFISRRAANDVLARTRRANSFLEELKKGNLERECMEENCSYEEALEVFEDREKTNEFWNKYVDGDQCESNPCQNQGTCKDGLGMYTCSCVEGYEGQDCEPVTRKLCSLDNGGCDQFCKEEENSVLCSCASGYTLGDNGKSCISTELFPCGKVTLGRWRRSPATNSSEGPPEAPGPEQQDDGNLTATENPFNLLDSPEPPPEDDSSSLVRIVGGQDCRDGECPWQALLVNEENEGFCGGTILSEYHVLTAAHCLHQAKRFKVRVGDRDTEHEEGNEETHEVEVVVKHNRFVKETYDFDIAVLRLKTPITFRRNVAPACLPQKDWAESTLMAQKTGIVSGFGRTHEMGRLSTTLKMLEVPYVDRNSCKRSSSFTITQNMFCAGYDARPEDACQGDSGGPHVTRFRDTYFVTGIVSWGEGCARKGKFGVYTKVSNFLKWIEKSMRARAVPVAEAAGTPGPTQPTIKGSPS

[5] = molecular target: Coagulation factor X (Homo sapiens, UniProt P00742); assay: Binding affinity against human coagulation factor X
[6] = organism: Homo sapiens; assay: In vitro human activated partial thromboplastin time of the compound.; format: functional
[7] = organism: Homo sapiens; assay: In vitro Activated partial thromboplastin time of the compound.; format: functional
[8] = organism: Oryctolagus cuniculus; assay: as §1; format: functional; remark: listed apart in the source
[9] = molecular target: Vitamin K-dependent protein C (Homo sapiens, UniProt P04070); assay: In vitro activity against human Activated protein C
[10] = molecular target: Tissue-type plasminogen activator (Homo sapiens, UniProt P00750); assay: In vitro activity against human tissue plasminogen activator
[11] = molecular target: T1, Coagulation factor X; assay: In vitro activity against rabbit factor Xa
[12] = molecular target: Urokinase-type plasminogen activator (Homo sapiens, UniProt P00749); assay: In vitro activity against human urokinase
[13] = molecular target: Plasma kallikrein (Homo sapiens, UniProt P03952); assay: In vitro activity against human Plasma kallikrein.; format: cell-free
[14] = molecular target: Coagulation factor IX (Homo sapiens, UniProt P00740); assay: In vitro activity against human factor IXa
[15] = molecular target: Plasminogen (Homo sapiens, UniProt P00747); assay: In vitro activity against human plasmin
Plasminogen, sequence (P00747 97-580 limits assumed): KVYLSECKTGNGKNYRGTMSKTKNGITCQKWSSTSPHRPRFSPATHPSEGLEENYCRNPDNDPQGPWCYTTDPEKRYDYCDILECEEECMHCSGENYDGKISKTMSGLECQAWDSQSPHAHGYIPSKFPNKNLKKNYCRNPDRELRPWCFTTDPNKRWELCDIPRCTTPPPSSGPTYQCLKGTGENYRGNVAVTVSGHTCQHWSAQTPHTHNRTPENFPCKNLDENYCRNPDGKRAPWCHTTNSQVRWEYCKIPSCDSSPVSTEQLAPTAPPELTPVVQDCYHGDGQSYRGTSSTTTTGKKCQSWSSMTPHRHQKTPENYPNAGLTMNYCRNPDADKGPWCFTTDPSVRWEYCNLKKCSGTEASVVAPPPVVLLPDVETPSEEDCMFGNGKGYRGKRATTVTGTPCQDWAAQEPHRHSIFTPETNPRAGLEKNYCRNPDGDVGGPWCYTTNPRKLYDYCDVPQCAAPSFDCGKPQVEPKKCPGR
Plasminogen, sequence (P00747 581-810 limits assumed): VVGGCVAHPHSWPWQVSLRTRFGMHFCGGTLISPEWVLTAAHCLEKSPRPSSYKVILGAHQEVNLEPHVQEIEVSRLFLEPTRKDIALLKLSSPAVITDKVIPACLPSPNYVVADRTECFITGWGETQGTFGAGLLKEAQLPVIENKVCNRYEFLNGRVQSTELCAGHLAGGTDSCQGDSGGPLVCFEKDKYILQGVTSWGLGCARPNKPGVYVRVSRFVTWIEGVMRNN

Coagulation factor X (Homo sapiens, UniProt P00742), sequence (P00742 41-179 limits assumed): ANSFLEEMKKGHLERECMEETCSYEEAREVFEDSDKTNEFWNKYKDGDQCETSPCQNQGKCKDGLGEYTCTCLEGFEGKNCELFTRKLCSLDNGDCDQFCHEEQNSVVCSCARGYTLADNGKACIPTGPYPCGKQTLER
Coagulation factor X (Homo sapiens, UniProt P00742), sequence (P00742 235-488 limits assumed): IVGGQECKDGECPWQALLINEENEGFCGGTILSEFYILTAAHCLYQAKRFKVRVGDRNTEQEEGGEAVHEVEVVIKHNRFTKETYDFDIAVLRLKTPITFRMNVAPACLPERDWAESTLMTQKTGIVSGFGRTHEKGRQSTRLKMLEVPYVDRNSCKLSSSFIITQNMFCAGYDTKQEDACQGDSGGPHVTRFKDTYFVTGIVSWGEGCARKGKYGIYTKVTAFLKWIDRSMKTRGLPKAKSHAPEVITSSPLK
Plasma kallikrein, sequence (P03952 20-390 limits assumed): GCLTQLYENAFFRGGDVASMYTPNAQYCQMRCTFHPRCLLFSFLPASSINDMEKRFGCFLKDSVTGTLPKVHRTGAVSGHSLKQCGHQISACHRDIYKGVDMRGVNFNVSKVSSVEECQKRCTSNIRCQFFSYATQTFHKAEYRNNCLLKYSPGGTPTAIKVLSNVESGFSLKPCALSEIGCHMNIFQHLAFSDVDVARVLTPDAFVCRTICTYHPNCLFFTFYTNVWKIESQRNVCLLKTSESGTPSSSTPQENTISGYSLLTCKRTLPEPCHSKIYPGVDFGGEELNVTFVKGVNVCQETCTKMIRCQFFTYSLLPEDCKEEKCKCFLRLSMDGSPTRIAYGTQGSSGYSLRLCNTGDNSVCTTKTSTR
Plasma kallikrein, sequence (P03952 391-638 limits assumed): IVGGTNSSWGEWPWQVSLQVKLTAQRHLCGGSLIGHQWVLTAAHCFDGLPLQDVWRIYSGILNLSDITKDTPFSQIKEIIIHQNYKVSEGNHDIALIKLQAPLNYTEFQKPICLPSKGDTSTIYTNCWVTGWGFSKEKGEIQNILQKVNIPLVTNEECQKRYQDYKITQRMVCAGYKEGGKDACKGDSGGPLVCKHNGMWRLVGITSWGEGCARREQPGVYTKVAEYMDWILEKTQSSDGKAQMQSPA
Coagulation factor IX, sequence (P00740 47-191 limits assumed): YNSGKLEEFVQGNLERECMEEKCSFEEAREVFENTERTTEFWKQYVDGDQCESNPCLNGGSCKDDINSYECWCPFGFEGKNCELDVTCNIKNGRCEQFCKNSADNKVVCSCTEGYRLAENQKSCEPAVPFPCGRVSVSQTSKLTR
Coagulation factor IX, sequence (P00740 227-461 limits assumed): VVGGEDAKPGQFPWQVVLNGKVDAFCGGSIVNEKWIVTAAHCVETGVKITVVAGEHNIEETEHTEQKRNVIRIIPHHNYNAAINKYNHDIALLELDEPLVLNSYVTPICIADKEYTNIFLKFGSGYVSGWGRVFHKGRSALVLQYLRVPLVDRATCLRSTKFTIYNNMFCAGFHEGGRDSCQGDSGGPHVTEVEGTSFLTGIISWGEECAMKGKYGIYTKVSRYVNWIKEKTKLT
Vitamin K-dependent protein C, sequence (P04070 43-197 limits assumed): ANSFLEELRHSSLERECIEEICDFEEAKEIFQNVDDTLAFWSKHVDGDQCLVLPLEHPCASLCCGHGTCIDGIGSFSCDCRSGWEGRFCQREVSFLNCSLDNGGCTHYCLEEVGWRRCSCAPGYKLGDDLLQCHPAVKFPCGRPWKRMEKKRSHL
Vitamin K-dependent protein C, sequence (P04070 212-461 limits assumed): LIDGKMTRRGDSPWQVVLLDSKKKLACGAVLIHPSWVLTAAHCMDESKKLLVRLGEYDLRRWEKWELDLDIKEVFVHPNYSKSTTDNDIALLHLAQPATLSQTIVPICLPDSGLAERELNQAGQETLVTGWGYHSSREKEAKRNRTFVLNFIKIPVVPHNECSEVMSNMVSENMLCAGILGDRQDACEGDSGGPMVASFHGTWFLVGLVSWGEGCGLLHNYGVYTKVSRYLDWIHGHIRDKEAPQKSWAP
Tissue-type plasminogen activator, sequence (P00750 whole entry): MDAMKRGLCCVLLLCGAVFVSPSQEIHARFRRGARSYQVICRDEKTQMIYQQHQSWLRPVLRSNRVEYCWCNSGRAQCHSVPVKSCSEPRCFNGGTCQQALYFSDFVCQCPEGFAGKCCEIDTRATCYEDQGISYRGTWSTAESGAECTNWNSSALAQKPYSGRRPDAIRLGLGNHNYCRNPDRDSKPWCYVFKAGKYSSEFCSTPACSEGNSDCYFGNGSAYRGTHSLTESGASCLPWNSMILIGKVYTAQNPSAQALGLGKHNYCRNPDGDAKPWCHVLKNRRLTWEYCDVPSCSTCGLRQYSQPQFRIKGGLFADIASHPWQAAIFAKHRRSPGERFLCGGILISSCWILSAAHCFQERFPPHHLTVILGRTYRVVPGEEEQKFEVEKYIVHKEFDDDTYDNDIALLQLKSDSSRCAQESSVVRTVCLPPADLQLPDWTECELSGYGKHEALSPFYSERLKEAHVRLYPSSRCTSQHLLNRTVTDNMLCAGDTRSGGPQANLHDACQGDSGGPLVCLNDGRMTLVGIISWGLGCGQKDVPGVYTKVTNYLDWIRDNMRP

SMILES | Ki [2] [nM] | Ki [3] [nM] | Ki [5] [nM] | further results
NCc1cccc(-n2nc(C(F)(F)F)cc2C(=O)Nc2ccc(-c3ccccc3S(N)(=O)=O)cc2)c1 | 14000 | 120 | 0.91 | ID50 [1]: 1 µM/h/kg; Ki [4]: 2.1 nM; APTT [6]: 6.4 µM
N=C(N)c1cccc(-n2nc(C(F)(F)F)cc2C(=O)Nc2ccc(-c3ccccc3S(N)(=O)=O)cc2)c1 | 40 | 3.9 | 0.015 | 
Cc1cc(C(=O)Nc2ccc(-c3ccccc3S(C)(=O)=O)cc2F)n(-c2cccc(CN)c2)n1 | 14000 | 130 | 480 | ID50 [1]: 0.9 µM/h/kg; Ki [4]: 1.2 nM; APTT [6]: 1.1 µM
Cc1cc(C(=O)Nc2ccc(-c3ccccc3C(F)(F)F)cc2)n(-c2cccc(C(=N)N)c2)n1 | 300 | 49 | 0.04 | ID50 [1]: 0.24 µM/h/kg
N=C(N)c1cccc(-n2cccc2C(=O)Nc2ccc(-c3ccccc3S(N)(=O)=O)cc2)c1 | 900 |  | 0.8 | 
Cc1cc(C(=O)N(C)c2ccc(-c3ccccc3S(N)(=O)=O)cc2)n(-c2cccc(C(=N)N)c2)n1.O=C(O)C(F)(F)F | > 2000 | > 1600 | 11 | 
Cc1cc(C(=O)Nc2ccc(-c3ccccc3S(N)(=O)=O)cc2)n(-c2cccc(C(=N)N)c2)n1.O=C(O)C(F)(F)F |  |  |  | Ki [4]: 0.03 nM; APTT [7]: 0.44 µM; ID50 [8]: 0.02 µM/h/kg
Cc1cc(C(=O)Nc2ccc(-c3ccccc3S(C)(=O)=O)cc2)n(-c2cccc(C(=N)N)c2)n1 | 180 | 13 | 0.008 | 
Cc1cc(C(=O)Nc2ccc(-c3ccccc3S(N)(=O)=O)cc2F)n(-c2cccc(C(=N)N)c2)n1 | 210 | 4.6 | 0.005 | 
Cc1cc(C(=O)Nc2ccc(-c3ccccc3S(C)(=O)=O)cc2F)n(-c2cccc(C(=N)N)c2)n1 | 230 |  | 0.02 | 
Cc1cc(C(=O)Nc2ccc(-c3ccccc3S(N)(=O)=O)cn2)n(-c2cccc(C(=N)N)c2)n1 | 1400 | 59 | 0.007 | ID50 [1]: 0.07 µM/h/kg
N=C(N)c1cccc(-n2nc(C(F)(F)F)cc2C(=O)Nc2ccc(-c3ccccc3S(N)(=O)=O)cn2)c1 | 400 | 59 | 0.009 | 
CS(=O)(=O)c1ccccc1-c1ccc(NC(=O)c2cc(C(F)(F)F)nn2-c2cccc(CN)c2)c(F)c1.Cl |  |  |  | ID50 [1]: 1.1 µM/h/kg; Ki [9]: 1800 nM; Ki [10]: > 45000 nM; Ki [11]: 0.3 nM; Ki [12]: > 19000 nM; Ki [13]: 61 nM; Ki [14]: 2200 nM; Ki [15]: > 35000 nM
N=C(N)c1cccc(-n2nccc2C(=O)Nc2ccc(-c3ccccc3S(N)(=O)=O)cc2)c1 | 900 |  | 0.16 | 
CS(=O)(=O)c1ccccc1-c1ccc(NC(=O)c2cc(C(F)(F)F)nn2-c2cccc(C(=N)N)c2)cc1 | 70 | 4.3 | 0.008 | 
NCc1cccc(-n2nc(C(F)(F)F)cc2C(=O)Nc2ccc(-c3ccccc3S(N)(=O)=O)cc2F)c1 | 2000 | 53 | 0.36 | ID50 [1]: 0.6 µM/h/kg; Ki [4]: 1 nM; APTT [6]: 0.91 µM
Cc1cc(C(=O)Nc2ccc(-c3ccccc3S(N)(=O)=O)cc2Cl)n(-c2cccc(C(=N)N)c2)n1 | 300 | 15 | 0.009 | 
CCCCc1cc(C(=O)Nc2ccc(-c3ccccc3S(N)(=O)=O)cc2)n(-c2cccc(C(=N)N)c2)n1.O=C(O)C(F)(F)F | 300 | 11 | 0.06 | 
Cc1cc(C(=O)Nc2ncc(-c3ccccc3S(N)(=O)=O)cn2)n(-c2cccc(C(=N)N)c2)n1 | 7400 | 150 | 0.041 | ID50 [1]: 0.03 µM/h/kg
CS(=O)(=O)c1ccccc1-c1ccc(NC(=O)c2cc(C(F)(F)F)nn2-c2cccc(C(=N)N)c2)c(F)c1 | 50 | 3.4 | < 0.005 | 
Cc1cc(C(=O)Nc2ccc(-c3ccccc3S(C)(=O)=O)cc2)n(-c2cccc(CN)c2)n1 | 21000 | 220 | 0.89 | APTT [6]: 1.3 µM
Cc1cc(C(=O)Nc2ccc(-c3ccccc3S(N)(=O)=O)cc2)n(-c2cccc(CN)c2)n1 | 21000 |  | 2.7 | Ki [4]: 4.1 nM; APTT [6]: 2.3 µM
Cc1cc(C(=O)Nc2ccc(-c3ccccc3F)cc2)n(-c2cccc(C(=N)N)c2)n1 | 450 | 100 | 0.46 | 
CS(=O)(=O)c1ccccc1-c1ccc(NC(=O)c2cc(C(F)(F)F)nn2-c2cccc(CN)c2)cc1 | 5800 | 100 | 0.38 | ID50 [1]: 2.2 µM/h/kg; APTT [6]: 2.2 µM
Cc1cc(C(=O)Nc2ccc(-c3ccccc3S(N)(=O)=O)cc2F)n(-c2cccc(CN)c2)n1 | 12000 | 120 | 1.6 | Ki [4]: 2.2 nM; APTT [6]: 0.92 µM
Cc1cc(C(=O)Nc2ccc(-c3ccccc3S(N)(=O)=O)cc2Br)n(-c2cccc(C(=N)N)c2)n1 | 200 | 17 | 0.01 | 
Cc1cc(C(=O)Nc2ccc(-c3ccccc3)cc2)n(-c2cccc(C(=N)N)c2)n1 | 600 | 87 | 1.3 | 
N=C(N)c1cccc(-n2nc(C(F)(F)F)cc2C(=O)Nc2ccc(-c3ccccc3S(N)(=O)=O)cc2F)c1 | 120 | 4 | < 0.005 | 
N=C(N)c1cccc(-n2nc(C(F)(F)F)cc2C(=O)Nc2ncc(-c3ccccc3S(N)(=O)=O)cn2)c1 |  | 20 |  | 
N=C(N)c1cccc(-c2nocc2C(=O)Nc2ccc(-c3ccccc3S(N)(=O)=O)cc2)c1 | 2800 |  |  | 
